PMC3102230 (Chemistry & biology, 2011)
Like-named read-outs stand apart in the source and are kept apart here.

Experiments:
PRE complex = experiment: EF-G catalysed translocation assay; format: biochemical; details: 10 μM Evn, E. coli fMetPhe-tRNAPhe(Prf16/20)
Outline: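 Initiation complex: ribosomes (2 μM), MFK mRNA (8 μM), IF1/IF2/IF3 (3 μM each), 1 mM GTP, [35S]fMet-tRNAfMet (3 μM), 25 min, buffer A pH 7.5, 37 °C. Combined with EF-Tu ternary complex for 45 sec. PRE complex sucrose-cushion purified (20 mM Mg2+). 0.1 μM PRE ± test compound stopped-flow mixed with 5 μM EF-G, 1 mM GTP. Proflavin excitation 460 nm, 495 nm long-pass. Double-exponential fits.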

Tet(O) = experiment: rdGTPase assay, Tet; format: biochemical; details: data not shown
POST complex = experiment: EF4-mediated back-translocation assay; format: biochemical, E. coli; details: 5 μM Evn
Outline: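 POST complex formed from initiation and ternary complexes plus EF-G (0.2:1 to ribosomes) and 1 mM GTP, 37 °C, 10 min, then sucrose-cushion purified. 0.1 μM POST premixed with 0.15 μM tRNAfMet was stopped-flow mixed with 3 μM EF4, 0.5 mM GDPNP and test compound at 0–5 μM (final). Proflavin excitation 460 nm, 495 nm long-pass. Traces fit to a three-step back-translocation kinetic model.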

E. coli EF4 = experiment: Malachite green rdGTPase assay, EF4; format: biochemical; details: for effect on rdGTPase activity of EF4: E. coli 70S ribosomes, 1 μM ThS or 5 μM MiC (Figure 2C); for effect on rdGTPase activity of EF4, ribosomes lacking L7/L12: E. coli 70SΔL7/L12 ribosomes, 12 hours at 20 °C (Figure 2H)
E. coli BipA = experiment: Malachite green rdGTPase assay, BipA; format: biochemical; details: for effect on rdGTPase activity of BipA: E. coli 70S ribosomes, 1 μM ThS or 5 μM MiC (Figure 2D); for effect on rdGTPase activity of BipA, ribosomes lacking L7/L12: E. coli 70SΔL7/L12 ribosomes, 12 hours at 20 °C (Figure 2I)
[1] = test system: IF2-dependent 70SIC formation; experiment: IF2-dependent 70SIC formation light scattering assay; format: biochemical, E. coli
Outline: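 Stopped-flow light scattering at 436 nm excitation with a 455 nm cut-off filter. It was premixed with test compound (0–5 μM), then rapidly mixed with 0.3 μM 50S subunits. All concentrations are final after mixing.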

E. coli EF-GΔG′ = experiment: Malachite green rdGTPase assay, EF-GΔG′; format: biochemical
S. faecalis TetM = experiment: Malachite green rdGTPase assay, TetM; format: biochemical; details: for effect on rdGTPase activity of TetM: E. coli 70S ribosomes, 1 μM ThS or 5 μM MiC (Figure 2B)
E. coli EF-G = experiment: Malachite green ribosome-dependent GTPase; format: biochemical; details: for effect on rdGTPase activity of EF-G, ribosomes lacking L7/L12: E. coli 70SΔL7/L12 ribosomes, 12 hours at 20 °C (Figure 2G)
[2] = test system: E. coli lysate-based system; experiment: In vitro coupled transcription-translation assay; format: biochemical; details: read-out: IC50, in vitro transcription-translation (synthesis of GFP); E. coli in vitro coupled transcription-translation system (Figure S3)
Outline: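 Coupled transcription-translation in an E. coli lysate-based system, run with or without test compound. GFP fluorescence was scanned with a blue laser module, and the images were quantified.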

[3] = E. coli 70S ribosomes, 1 μM ThS or 5 μM MiC (Figure 2F)
[4] = E. coli 70S ribosomes, 1 μM ThS or 5 μM MiC (Figure 2A)

SMILES	IC50 [2] [nM]	effect on rdGTPase activity of EF4 (E. coli EF4)	effect on rdGTPase activity of EF4, ribosomes lacking L7/L12 (E. coli EF4)	effect on rdGTPase activity of BipA (E. coli BipA)	effect on rdGTPase activity of BipA, ribosomes lacking L7/L12 (E. coli BipA)	effect on rdGTPase activity of EF-GΔG′ (E. coli EF-GΔG′; [3])	effect on rdGTPase activity of TetM (S. faecalis TetM)	effect on rdGTPase activity of EF-G (E. coli EF-G; [4])	effect on rdGTPase activity of EF-G, ribosomes lacking L7/L12 (E. coli EF-G)	also measured
COC[C@H]1O[C@@H](O[C@@H]2OC[C@@H]3O[C@@]4(OC[C@@H](OC(=O)c5c(C)cc(O)cc5O)[C@@H]5OCO[C@H]54)O[C@H]3[C@H]2O)[C@@H](OC)[C@@H](O)[C@@H]1O[C@@H]1O[C@H](C)[C@H](OC)[C@H](O[C@@H]2O[C@H](C)[C@H]3O[C@]4(C[C@@H](O)[C@H](O[C@H]5C[C@@H](O[C@H]6C[C@](C)([N+](=O)[O-])[C@@H](OC)[C@H](C)O6)[C@H](OC(=O)c6c(C)c(Cl)c(O)c(Cl)c6OC)[C@@H](C)O5)[C@@H](C)O4)O[C@]3(C)[C@@H]2O)[C@H]1O [Evn, evernimicin]	~2000									apparent rate constant of translocation, Step 2 (PRE complex; control 1.3 ± 0.1 s^−1): 3.5 ± 0.2 s⁻¹; apparent rate constant of translocation, Step 1 (PRE complex; control 20.7 ± 0.6 s^−1): 28.1 ± 0.7 s⁻¹; effect on rdGTPase of Tet(O) (Tet(O)): does not inhibit; effect on EF4-catalyzed component of back-translocation (POST complex): completely abolished; IC50 (E. coli EF4; read-out: IC50, inhibition of EF4 rdGTPase, E. coli 70S ribosomes (Figure 5F)): ~3000 nM; IC50 (E. coli BipA; read-out: IC50, inhibition of BipA rdGTPase, E. coli 70S ribosomes (Figure 5E)): ~20000 nM; effect on IF2-dependent light scattering (70SIC formation) ([1]; 5 μM Evn): almost all IF2-dependent light scattering was abolished; Ki ([1]; read-out: apparent Ki for inhibition of IF2-dependent 70SIC formation, reciprocal of IF2-dependent light scattering increase at 1 sec vs. Evn concentration): 1800 ± 200 nM; effect on rdGTPase activity of EF-GΔG′ (E. coli EF-GΔG′; increasing concentrations of Evn (Figure 5C)): little or no effect; effect on rdGTPase activity of IF2 (E. coli IF2; increasing concentrations of Evn (Figure 5A)): strongly inhibits; IC50 (E. coli IF2; read-out: IC50, inhibition of IF2 rdGTPase, E. coli 70S ribosomes (Figure 5A)): ~7000 nM; effect on rdGTPase activity of Tet(M) (S. faecalis TetM; increasing concentrations of Evn (Figure 5D)): little or no effect; effect on rdGTPase activity of EF-G (E. coli EF-G; increasing concentrations of Evn (Figure 5B)): little or no effect
C/C=C(\NC(=O)c1csc(-c2csc(-c3ccc4c(n3)-c3csc(n3)[C@H]([C@@H](C)O)NC(=O)c3csc(n3)[C@H](C(C)C)NC(=O)c3csc(n3)/C(=C/C)NC(=O)[C@H]([C@@H](C)O)NC(=O)c3csc-4n3)n2)n1)C(=O)NC[C@@H](C)O [MiC, micrococcin]	~3000	inhibited	inhibited	inhibited	inhibited	inhibit, rather than stimulate	inhibited	enhanced	inhibited	
C=C(NC(=O)C(=C)NC(=O)c1csc(C2=N[C@@H]3c4csc(n4)[C@H]4NC(=O)c5csc(n5)[C@H]([C@](C)(O)[C@@H](C)O)NC(=O)[C@H]5CSC(=N5)/C(=C/C)NC(=O)[C@H]([C@@H](C)O)NC(=O)c5csc(n5)[C@]3(CC2)NC(=O)[C@H](C)NC(=O)C(=C)NC(=O)[C@H](C)NC(=O)[C@H]([C@@H](C)CC)N[C@@H]2C=Cc3c([C@H](C)O)cc(nc3[C@H]2O)C(=O)O[C@@H]4C)n1)C(N)=O [ThS, thiostrepton]	~3000	inhibited	inhibited	inhibited	inhibited	inhibited	inhibited	inhibited	inhibited	effect on rdGTPase activity of IF2 (E. coli IF2; E. coli 70S ribosomes, 1 μM ThS or 5 μM MiC (Figure 2E)): inhibited
